Active and inactive are the calls of the source. The rule behind the calls is not given here.
Legend:
A549 = assay: Inhibition of NF-kappaB activation in human TNFalpha-stimulated A549 cells at 20 uM preincubated for 2 hrs before TNFalpha challenge measured after 7 hrs post stimulation by luciferase reporter gene assay; assay type: cell-based
Procedure, shortened: (§1)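 Stable κB-luciferase-expressing A549 cells; NF-κB transcription activity read as luciferase signal; single concentration of 20 μM and dose-response experiments.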

Hs 766 [1] = assay: Potentiation of gemcitabine-induced cytotoxicity against human Hs766T cells assessed as cell growth inhibition at 20 uM after 5 days by alamar blue assay; assay type: functional, cell-based
Procedure, shortened: (§2)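 Hs 766T and PANC-1 pancreatic tumour cells given test agent alone or combined with gemcitabine; growth inhibition measured; data representative of three independent experiments, mean ± SD.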

Hs 766 [2] = assay: Growth inhibition of human Hs766T cells at 20 uM after 5 days by alamar blue assay; assay type: functional, cell-based; procedure, shortened: as §2
HEK293 [3] = assay: Inhibition of TNFalpha-stimulated IkappaBalpha protein expression in HEK293 cells at 50 uM after 60 mins by Western blot analysis; assay type: functional, cell-based; conditions: Homo sapiens
Procedure, shortened: (§3)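 HEK 293 cells stimulated with TNF-α with or without test agent; IκBα protein levels assessed by Western blotting at set times after stimulation.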

HEK293 [4] = assay: Inhibition of TNFalpha-stimulated IkappaBalpha protein expression in HEK293 cells at 50 uM after 30 mins by Western blot analysis; assay type: functional, cell-based; conditions: Homo sapiens; procedure, shortened: as §3
PANC-1 [5] = assay: Growth inhibition of human PANC1 cells at 20 uM after 5 days by alamar blue assay; assay type: functional, cell-based; procedure, shortened: as §2
HEK293 [6] = assay: Inhibition of TNFalpha-stimulated IkappaBalpha protein expression in HEK293 cells at 50 uM after 120 mins by Western blot analysis; assay type: functional, cell-based; conditions: Homo sapiens; procedure, shortened: as §3
[7] = Inhibition of NF-kappaB activation in human TNFalpha-stimulated A549 cells preincubated for 2 hrs before TNFalpha challenge measured after 7 hrs post stimulation by luciferase reporter gene assay; assay type: cell-based; procedure, shortened: as §1
PANC-1 [8] = assay: Potentiation of gemcitabine-induced induction of apoptosis in human PANC1 cells assessed as activation of caspase 3/7 after 48 hrs by caspase-Glo 3 assay; assay type: functional, cell-based
Procedure, shortened: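 PANC-1 cells treated with test agent alone or combined with gemcitabine; caspase 3/7 activity read after 48 hr as apoptosis marker; representative of two independent experiments, mean ± SD.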

PANC-1 [9] = assay: Potentiation of gemcitabine-induced cytotoxicity against human PANC1 cells assessed as cell growth inhibition at 20 uM after 5 days by alamar blue assay; assay type: functional, cell-based; procedure, shortened: as §2

COc1ccc2cc1Oc1cc(ccc1OC)CCC(=O)CCCC2
inhibition (A549): Active
growth inhibition (GI) (Hs 766 [1]): Active
growth inhibition (GI) (Hs 766 [2]): inactive
inhibition (HEK293 [3]): Active
inhibition (HEK293 [4]): Active
growth inhibition (GI) (PANC-1 [5]): inactive
inhibition (HEK293 [6]): Active
IC50 [7]: 14.3 µM
Activity (PANC-1 [8]): Active
growth inhibition (GI) (PANC-1 [9]): Active

COc1ccc2c(c1OC)C(=O)O[C@@H]2[C@H]1c2c(cc3c(c2OC)OCO3)CCN1C [NOSCAPINE]
IC50 [7]: 65.2 µM

C=C1C(=O)O[C@@H]2C3O[C@]3(C)CC/C=C(\C)CC[C@@H]12 (some centres undefined)
IC50 [7]: 4.7 µM

COc1cc2ccc1Oc1cc(ccc1OC)CCC(O)CCCC2 (centres undefined) [PLATYCARYNOL]
IC50 [7]: 36.4 µM

COc1cc(/C=C/C(=O)CC(=O)/C=C/c2ccc(O)c(OC)c2)ccc1O [CURCUMIN]
IC50 [7]: 20.3 µM
